PMC10835759 (RSC Advances, 2024)

Assays:
rat α-glucosidase = test: Glycosidase inhibitory activity, enzymes from rat small intestines; format: biochemical; conditions: rat small intestinal enzymes, at 100 μg mL^−1
Procedure, shortened: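 Enzyme source: brush border membrane vesicles prepared from rat small intestine and suspended in 0.1 M maleate buffer, pH 6.0. Test compound in DMSO, diluted in maleate buffer to 10% DMSO (2.5% final). Substrate solutions in maleate buffer: maltose 74 mM, sucrose 74 mM, 7.4 mM for isomaltase. Mixture incubated at 37 °C for 30 min and stopped by boiling for 2 min. Glucose measured by the glucose-oxidase method.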

rat intestinal sucrase = rat intestinal sucrase (Rattus norvegicus, UniProt P23739); test: Inhibitory effects on rat intestinal α-glucosidases: sucrase; format: biochemical; conditions: for IC50: IC50 Sucrase, rat small intestinal brush border membrane vesicles, sucrose 74 mM, pH 6.0, 37 °C, 30 min; for inhibition (%) Sucrase: at 100 μg mL^−1 (26a: 297 μM, 26b: 271 μM, 26c and 27c: 341 μM, 28a: 326 μM, 28b: 296 μM, 28c: 380 μM)
rat intestinal sucrase, sequence (P23739 whole entry): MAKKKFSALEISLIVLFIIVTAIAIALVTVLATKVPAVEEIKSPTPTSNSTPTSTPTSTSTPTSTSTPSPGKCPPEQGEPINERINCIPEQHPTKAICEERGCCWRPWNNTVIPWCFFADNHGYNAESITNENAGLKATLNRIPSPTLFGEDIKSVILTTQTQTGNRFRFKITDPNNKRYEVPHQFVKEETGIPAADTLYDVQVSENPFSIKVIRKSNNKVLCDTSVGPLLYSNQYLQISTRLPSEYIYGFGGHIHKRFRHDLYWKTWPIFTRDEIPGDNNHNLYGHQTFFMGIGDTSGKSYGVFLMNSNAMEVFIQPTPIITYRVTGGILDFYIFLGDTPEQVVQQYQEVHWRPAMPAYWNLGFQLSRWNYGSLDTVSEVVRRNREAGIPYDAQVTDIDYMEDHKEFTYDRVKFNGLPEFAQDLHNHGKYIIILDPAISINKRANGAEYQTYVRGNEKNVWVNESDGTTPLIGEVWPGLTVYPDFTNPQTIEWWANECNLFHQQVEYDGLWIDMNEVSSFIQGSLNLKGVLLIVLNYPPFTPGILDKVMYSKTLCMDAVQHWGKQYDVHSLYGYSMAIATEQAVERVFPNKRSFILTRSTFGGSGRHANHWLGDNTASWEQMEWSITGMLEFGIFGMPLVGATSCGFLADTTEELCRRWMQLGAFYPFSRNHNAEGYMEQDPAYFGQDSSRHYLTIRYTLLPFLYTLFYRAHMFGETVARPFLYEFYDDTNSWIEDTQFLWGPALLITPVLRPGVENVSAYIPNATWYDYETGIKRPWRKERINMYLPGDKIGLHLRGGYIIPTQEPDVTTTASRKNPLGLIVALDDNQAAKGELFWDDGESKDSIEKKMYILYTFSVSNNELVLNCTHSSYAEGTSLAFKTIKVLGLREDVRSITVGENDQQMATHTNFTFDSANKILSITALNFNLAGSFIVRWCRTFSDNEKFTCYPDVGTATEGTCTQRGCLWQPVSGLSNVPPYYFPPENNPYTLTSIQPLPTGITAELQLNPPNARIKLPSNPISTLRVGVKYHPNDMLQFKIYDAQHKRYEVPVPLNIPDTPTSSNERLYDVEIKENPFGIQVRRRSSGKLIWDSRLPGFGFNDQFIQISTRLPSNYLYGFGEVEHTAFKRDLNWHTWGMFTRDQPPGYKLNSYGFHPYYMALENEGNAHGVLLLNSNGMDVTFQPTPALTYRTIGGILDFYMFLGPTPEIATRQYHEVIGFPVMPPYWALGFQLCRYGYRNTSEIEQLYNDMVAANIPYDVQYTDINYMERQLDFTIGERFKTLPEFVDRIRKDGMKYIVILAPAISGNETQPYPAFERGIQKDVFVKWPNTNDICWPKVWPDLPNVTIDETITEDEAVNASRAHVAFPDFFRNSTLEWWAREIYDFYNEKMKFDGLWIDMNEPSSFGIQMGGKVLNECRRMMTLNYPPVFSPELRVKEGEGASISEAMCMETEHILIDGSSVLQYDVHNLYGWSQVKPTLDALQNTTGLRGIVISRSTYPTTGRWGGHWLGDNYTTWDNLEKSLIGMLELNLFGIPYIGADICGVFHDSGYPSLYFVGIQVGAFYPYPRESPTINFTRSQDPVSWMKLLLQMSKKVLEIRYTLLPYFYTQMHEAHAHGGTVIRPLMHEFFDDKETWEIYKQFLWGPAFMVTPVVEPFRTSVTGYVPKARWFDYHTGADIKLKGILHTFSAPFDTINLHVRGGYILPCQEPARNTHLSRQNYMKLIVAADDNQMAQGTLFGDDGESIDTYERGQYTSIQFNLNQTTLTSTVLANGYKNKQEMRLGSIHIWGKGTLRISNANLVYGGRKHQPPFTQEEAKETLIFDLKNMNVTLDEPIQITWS

[1] = biological target: rat intestinal isomaltase (Rattus norvegicus, UniProt P23739); test: Inhibitory effects on rat intestinal α-glucosidases: isomaltase; format: biochemical; conditions: at 100 μg mL^−1 (26a: 297 μM, 26b: 271 μM, 26c and 27c: 341 μM, 28a: 326 μM, 28b: 296 μM, 28c: 380 μM)
rat intestinal isomaltase, sequence (P23739 whole entry): as above

yeast glucosidase = conditions: read-out: Ki, inhibitory activity against yeast glucosidase; cited from earlier work

Structure (SMILES)	inhibitory activity against maltase, sucrase and isomaltase (in words) (rat α-glucosidase)	IC50 (rat intestinal sucrase) [µM]	inhibition (%) Sucrase (rat intestinal sucrase) [%]	inhibition (%) Isomaltase [1] [%]	Ki (yeast glucosidase) [µM]
OCC[S+](C[C@@H](O)[C@@H](O)CO)C(CO)CO.[Cl-] (single isomer, unassigned) [Compound 26c]	hardly inhibited	> 341	3.2	5.9	–
OCC[S+](CCO)C[C@@H](O)[C@@H](O)CO.[Cl-] [Compound 28c, Di(2-hydroxyethyl) [(2S,3S)-2,3,4-trihydroxybutyl] sulfonium chloride]	lost considerable activity	> 380	2.6	−0.9	–
O=S(=O)([O-])O[C@@H](CO)[C@H](O)C[S@+]1C[C@@H](O)[C@H](O)[C@H]1CO [Salacinol (1), salacinol, reference compound]	effectively inhibited	–	–	–	14

More lines, main results first:

inhibitory activity against maltase, sucrase and isomaltase (in words) (rat α-glucosidase)	IC50 (rat intestinal sucrase) [µM]	inhibition (%) Sucrase (rat intestinal sucrase) [%]	inhibition (%) Isomaltase [1] [%]	Structure (SMILES)	Ki (yeast glucosidase) [µM]
negligible	> 341	4.4	−2.3	OCC[S+](C[C@@H](O)CO)C[C@@H](O)[C@@H](O)CO.[Cl-] (stereo partly drawn) [Compound 27c, [(S)-2,3-Dihydroxypropyl] (2-hydroxyethyl) ((2S,3S)-2,3,4-trihydroxybutyl) sulfonium chloride]	–
effectively inhibited	1.4	–	–	[O-][C@@H](CO)[C@H](O)C[S@+]1C[C@@H](O)[C@H](O)[C@H]1CO [Neosalacinol (4), neosalacinol, reference compound]	–
